# Experimental data gathered from unrelated publications.
# Each line is one published result; the experiments were not run side by side.
# Target: Serine/threonine-protein kinase OSR1 (OXSR1, Homo sapiens, UniProt O95747)
SMILES,test,test system,conditions,quantity,value
CC1(C)NC(=O)c2[nH]c3c(Cl)c(Cl)ccc3c2C1C#N (centres unmarked),"thermal stability, DSF",,10 µM,ΔTm,-0.1 °C
Cc1ccc(C(=O)Nc2ccc(CN3CCN(C)CC3)c(C(F)(F)F)c2)cc1C#Cc1cnc2cccnn12,"enzyme activity, inhibitor",,23.5 nM,remaining activity,96%
Cc1nc(Cc2cccc(C(F)(F)F)c2)sc1-c1ccc(C(N)=O)nc1,"cell-free assay, competition with immobilised ligand",,1 µM,remaining binding,100%
FC(F)(F)Oc1cccc(-c2cnc3ccc(-c4ccncc4)nn23)c1,"enzyme activity, inhibitor, radiometric",,5 µM,activity vs control,104%
O=C(NS(=O)(=O)c1ccc(NCC2CCOCC2)c([N+](=O)[O-])c1)c1ccc(N2CCN(Cc3ccc(C(F)(F)F)cc3-c3ccc(Cl)cc3)CC2)cc1Oc1cnc2[nH]ccc2c1,"cell-free assay, competition with immobilised ligand",,1 µM,remaining binding,83%
Cc1ccc(NC(=O)c2ccc(CN3CCN(C)CC3)cc2)cc1Nc1nc(-c2cccnc2)cs1,cell-free assay,,0.5 µM,remaining signal,95.6%
c1ccc(CNc2nc(N3CCOc4ccccc43)nc3c2CCCC3)cc1,"target engagement in cells, inhibitor, chemoproteomics",,20 mM,inhibition,-9%
O=C(O)c1cc(-c2ccc(C3CCNCC3)cc2)c2ccc(-c3ccc(C(F)(F)F)cc3)cc2c1,"cell-free assay, competition with immobilised ligand",,1 µM,remaining binding,100%
O=C1Nc2ccc(Cl)cc2C1=Cc1cc(Cl)c(O)c(Cl)c1,cell-free assay,,0.5 µM,remaining signal,91.6%
CCN1CCN(Cc2ccc(NC(=O)c3ccc(C)c(Oc4ccnc5[nH]ccc45)c3)cc2C(F)(F)F)CC1,"target engagement in cells, inhibitor, chemoproteomics",Huh-7,1 µM,inhibition,-64.3%
CCCCNc1ncc2c(-c3ccc(F)cc3)nn(C[C@H]3CC[C@H](N)CC3)c2n1,"target engagement in cells, inhibitor, chemoproteomics",,20 mM,inhibition,8.2%
O=C(Nc1cnn(-c2csc(C(=O)NC3COC3)c2)c1)Nc1ccccc1Cl,"enzyme activity, inhibitor",,5 µM,remaining activity,92.6%
COc1cc(/C=C/C(=O)CC(=O)/C=C/c2ccc(O)c(OC)c2)ccc1O,"enzyme activity, inhibitor",,1 µM,activity vs control,104%
O=C1NC(=O)c2cc(Nc3ccc(F)cc3)c(Nc3ccc(F)cc3)cc21,cell-free assay,,0.5 µM,remaining signal,101%
N#CC1(c2ccccn2)CCN(Cc2cc(C(=O)N3CCCC3)c(=O)n3ccccc23)CC1,"cell-free assay, competition with immobilised ligand",,1 µM,remaining binding,100%
Cn1c2c(c3ccc(Cl)c(Cl)c31)C(C#N)C1(CCN(C(=O)OC(C)(C)C)CC1)NC2=O (racemic),"thermal stability, DSF",,10 µM,ΔTm,-0.1 °C
CO[C@@H](C)c1c(Nc2ccc([C@@H](N(C)C(=O)C3CCS(=O)(=O)CC3)C(F)(F)F)cc2)cnc2cc(Cl)nn12,"cell-free assay, competition with immobilised ligand",,1 µM,remaining binding,100%
CCC1(CC)NC(=O)c2c(c3ccc(Cl)c(Cl)c3n2C)C1C#N (centres unmarked),"thermal stability, DSF",,10 µM,ΔTm,-0.3 °C
COc1cc(Nc2cnc(C#N)c(O[C@H](C)CN(C)C)n2)ncc1-c1cnn(C)c1,"enzyme activity, inhibitor, radiometric",,10 µM,remaining activity,106%
COCCOc1nc(-c2ccc(Cl)nc2)nc2c1CN(C(=O)c1ncn3ccccc13)CC2,"cell-free assay, competition with immobilised ligand",,0.1 µM,remaining binding,100%
Cn1c2c(c3ccc(Cl)c(Cl)c31)C(C#N)C1(CCCC1)NC2=O (centres unmarked),"thermal stability, DSF",,10 µM,ΔTm,-0.1 °C
Cc1c(NC(=O)c2cc(C(N)=O)nc3cc(F)ccc23)c(C(F)(F)F)nn1Cc1ccc(C(C)(C)C)cc1,"cell-free assay, competition with immobilised ligand",,1 µM,remaining binding,100%
Cn1c2c(c3ccc(Cl)c(Cl)c31)C(C#N)C1(CCNCC1)NC2=O (racemic),"thermal stability, DSF",,10 µM,ΔTm,-0.1 °C
CS(=O)(=O)CCNCc1ccc(-c2ccc3ncnc(Nc4ccc(OCc5cccc(F)c5)c(Cl)c4)c3c2)o1,cell-free assay,,0.5 µM,remaining signal,105%
CCN1CCC2(CC1)NC(=O)c1c(c3ccc(Cl)c(Cl)c3n1C)C2C#N (racemic),"thermal stability, DSF",,10 µM,ΔTm,0 °C
O=C(Nc1cnn(-c2csc(C(=O)NC3COC3)c2)c1)Nc1c(F)cccc1Cl,"enzyme activity, inhibitor",,5 µM,remaining activity,96.5%
